IC50 and EC50 data for twelve molecules are collected here from ChEMBL document CHEMBL1132321, “Nucleosides and nucleotides. 185. Synthesis and biological activities of 4'alpha-C-branched-chain sugar pyrimidine nucleosides” (J Med Chem, 1999).

The subject of experiment [1] is KB. Description: Cytotoxicity against KB cells. Type of experiment: functional, cell-based. Particulars: Homo sapiens.
The test system of experiment [2] is L1210. Description: Cytotoxicity against L1210 cells. Type of experiment: functional, cell-based. To be noted: Mus musculus.
Experiment [3] concerns Human alphaherpesvirus 2. Briefly: Antiviral activity against Herpes simplex virus type-2 (HSV-2). Type of experiment: functional, organism-based. A digest of the protocol:
(§1)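 Cell-protection read-out: HSV-1 Kos strain on MRC-5 cells, HSV-2 G strain on MRC-5 cells, HIV-1 IIIb strain on MT-4 cells. Cells infected at MOI 0.02, then immediately plated with serial compound dilutions. After 4 days of incubation at 36 °C, viable cells were counted by MTT. […].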

Experiment [4] deals with Human immunodeficiency virus 1. Description: (§2) Antiviral activity against Human immunodeficiency virus type-1. Type of experiment: functional, organism-based. A digest of the protocol: as §1
Experiment [5] concerns Human alphaherpesvirus 1. Description: Antiviral activity against Herpes simplex virus type-1 (HSV-1). Type of experiment: functional, organism-based. Put shortly: as §1
Experiment [6] deals with Human immunodeficiency virus 1. Described as §2.

Broadly, the IC50 is the midpoint of a concentration-inhibition curve. A higher IC50 goes with weaker potency in that assay. For the molecule `C#C[C@]1(CO)O[C@@H](n2ccc(N)nc2=O)[C@H](O)[C@@H]1O`, the half-maximal inhibitory concentration (IC50) in experiment [1] and in experiment [2] was > 350 µM in each case.

A word on the EC50: it is the concentration that produces a half-maximal response. With `Nc1ccn([C@H]2C[C@H](O)[C@@](/C=C/Cl)(CO)O2)c(=O)n1`, the EC50 in experiment [3] is > 350 µM; in experiment [4], 2.1 µM; in experiment [5], > 350 µM. Besides, the half-maximal inhibitory concentration (IC50) is > 350 µM in experiment [3]; 4.6 µM in experiment [4]; > 350 µM in experiment [5]; > 350 µM in experiment [1]; 200 µM in experiment [2].

Take `C=C[C@]1(CO)O[C@@H](n2ccc(N)nc2=O)C[C@@H]1O`: the EC50 is > 350 µM in experiment [3], 0.0086 µM in experiment [4] and > 350 µM in experiment [5]. Further, the IC50 in experiment [3] is > 350 µM; in experiment [4] it was 0.18 µM; in experiment [5] it was > 350 µM; in experiment [1] it was > 350 µM; in experiment [2], 21 µM.

Take `N#C[C@]1(CO)O[C@@H](n2ccc(=O)[nH]c2=O)[C@H](O)[C@@H]1O`: the IC50 in experiment [1] and in experiment [2] was > 350 µM throughout.

On to `C#C[C@]1(CO)O[C@@H](n2ccc(=O)[nH]c2=O)[C@H](O)[C@@H]1O`, for which the concentration for half-maximal inhibition (IC50) in experiment [1] and in experiment [2] was > 350 µM in each case.

With `Cc1cn([C@H]2C[C@H](N=[N+]=[N-])[C@@H](CO)O2)c(=O)[nH]c1=O` [ZIDOVUDINE], in experiment [4], the IC50 was determined as 3.2 µM. The same molecule displayed an EC50 in experiment [6] of 0.0041 µM.

Take `C[C@]1(CO)O[C@@H](n2ccc(N)nc2=O)C[C@@H]1O`: the results for the EC50 in experiment [3], in experiment [4] and in experiment [5] were 0.58 µM, 0.062 µM and 3.1 µM, respectively. Further, the 50% inhibitory concentration (IC50) in experiment [3] is 260 µM; in experiment [4], 0.062 µM; in experiment [5], 260 µM; in experiment [1] it was > 350 µM; in experiment [2] it was 0.16 µM.

As for `CC[C@]1(CO)O[C@@H](n2ccc(N)nc2=O)C[C@@H]1O`, the results for the 50% effective concentration (EC50) in experiment [3], in experiment [4] and in experiment [5] were > 350 µM, 0.013 µM and > 350 µM, respectively. Also, the concentration for half-maximal inhibition (IC50) was > 350 µM in experiment [3]; 0.77 µM in experiment [4]; > 350 µM in experiment [5]; > 350 µM in experiment [1]; 55 µM in experiment [2].

Consider `N#C[C@]1(CO)O[C@@H](n2ccc(N)nc2=O)[C@H](O)[C@@H]1O`, for which the half-inhibitory concentration (IC50) in experiment [1] and in experiment [2] was > 350 µM throughout.

Consider `N#C[C@]1(CO)O[C@@H](n2ccc(N)nc2=O)C[C@@H]1O`, for which the EC50 in experiment [3] is 21 µM; in experiment [4], 0.0012 µM; in experiment [5], 3.6 µM. Further, the IC50 is > 350 µM in experiment [3]; 0.17 µM in experiment [4]; > 350 µM in experiment [5]; > 350 µM in experiment [1]; 0.33 µM in experiment [2].

Take `C#C[C@]1(CO)O[C@@H](n2ccc(N)nc2=O)C[C@@H]1O`: the EC50 in experiment [3] is > 350 µM; in experiment [4] it was 0.0022 µM; in experiment [5], 200 µM. Further, the half-maximal inhibitory concentration (IC50) was > 350 µM in experiment [3], 0.16 µM in experiment [4] and > 350 µM in experiment [5].

For `Nc1nc2c(ncn2COCCO)c(=O)[nH]1` [ACYCLOVIR], the 50% effective concentration (EC50) in experiment [3] came to 1.1 µM; in experiment [5] it was 0.36 µM. The concentration for half-maximal inhibition (IC50) in experiment [3] and in experiment [5] was > 350 µM in each case.
